≈ marks a conversion by molar mass, not a printed value.
Assays:
Klebsiella pneumoniae [1] = test: Antibacterial activity against ESBL positive Klebsiella pneumoniae ATCC 700603 after 24 hrs by resazurin dye based microdilution assay; assay type: functional; conditions: Klebsiella pneumoniae, 700603, 24 h
In short: (§1)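 MIC taken as the lowest concentration giving visible inhibition and/or by resazurin (1 mg/mL). Gentamicin was the control. Run in duplicate, repeated at least three times.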

Klebsiella pneumoniae [2] = test: Antibacterial activity against carbapenemase positive Klebsiella pneumoniae BAA 1705 after 24 hrs by resazurin dye based microdilution assay; assay type: functional; conditions: BAA 1705, 24 h; in short: as §1
Leishmania panamensis = test: Antileshmanial activity against EpiR/GFP fused Leishmania panamensis MHOM/CO/87/UA140 intracellular amastigotes infected in human […] cells after 72 hrs by flow cytometric method; assay type: functional, cell-based; conditions: MHOM/CO/87/UA140, 72 h
In short: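 PMA-treated U-937 cells (3 × 10^5 cells/mL) infected with stationary-phase GFP L. panamensis promastigotes (15:1), 3 h at 34 °C, then washed. After 24 h, compounds added at 50, 12.5, 3.125 and 0.78 µg/mL for 72 h at 37 °C. EC50 by Probit; triplicate, two experiments.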

Candida albicans [3] = test: Antifungal activity against Candida albicans ATCC 10231 incubated for 48 hrs under dark condition by broth microdilution method; assay type: functional; conditions: ATCC 10231, 48 h
In short: (§2)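 CLSI M27-A3 broth microdilution in RPMI-1640, DMSO ≤1%, compounds at 250-0.98 µg/mL final. Inoculum 1-5 × 10^3 CFU/mL. Incubated 48 h at 30 °C in a moist dark chamber, read at OD405. MIC80 and MIC50 taken from % inhibition dose-response curves (mean ± SEM, triplicate). Amphotericin B was the positive control.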

Cryptococcus neoformans [4] = test: Antifungal activity against Cryptococcus neoformans ATCC 32264 incubated for 48 hrs under dark condition by broth microdilution method; assay type: functional; conditions: ATCC 32264, 48 h; in short: as §2
Candida albicans [5] = test: Growth inhibition of Candida albicans ATCC 10231 at 250 ug/ml incubated for 48 hrs under dark condition by broth microdilution method relative to control; assay type: functional; conditions: ATCC 10231, 48 h, read-out: GI
In short: (§3)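 CLSI M27-A3 broth microdilution in RPMI-1640, DMSO ≤1%. Inoculum 1-5 × 10^3 CFU/mL. Incubated 48 h at 30 °C, dark. % inhibition = 100 − (OD405 test − sterility control)/(OD405 growth control − sterility control), with growth and sterility control wells. Triplicate.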

Candida albicans [6] = test: Growth inhibition of Candida albicans ATCC 10231 at 125 ug/ml incubated for 48 hrs under dark condition by broth microdilution method relative to control; assay type: functional; conditions: ATCC 10231, 48 h, read-out: GI; in short: as §3
Candida albicans [7] = test: Growth inhibition of Candida albicans ATCC 10231 at 62.5 ug/ml incubated for 48 hrs under dark condition by broth microdilution method relative to control; assay type: functional; conditions: ATCC 10231, 48 h, read-out: GI; in short: as §3
Candida albicans [8] = test: Growth inhibition of Candida albicans ATCC 10231 at 31.25 ug/ml incubated for 48 hrs under dark condition by broth microdilution method relative to control; assay type: functional; conditions: ATCC 10231, 48 h, read-out: GI; in short: as §3
Candida albicans [9] = test: Growth inhibition of Candida albicans ATCC 10231 at 15.62 ug/ml incubated for 48 hrs under dark condition by broth microdilution method relative to control; assay type: functional; conditions: ATCC 10231, 48 h, read-out: GI; in short: as §3
Candida albicans [10] = test: Growth inhibition of Candida albicans ATCC 10231 at 7.8 ug/ml incubated for 48 hrs under dark condition by broth microdilution method relative to control; assay type: functional; conditions: ATCC 10231, 48 h, read-out: GI; in short: as §3
Candida albicans [11] = test: Growth inhibition of Candida albicans ATCC 10231 at 3.4 ug/ml incubated for 48 hrs under dark condition by broth microdilution method relative to control; assay type: functional; conditions: ATCC 10231, 48 h, read-out: GI
Cryptococcus neoformans [12] = test: Growth inhibition of Cryptococcus neoformans ATCC 32264 at 250 ug/ml incubated for 48 hrs under dark condition by broth microdilution method relative to control; assay type: functional; conditions: ATCC 32264, 48 h, read-out: GI; in short: as §3
Cryptococcus neoformans [13] = test: Growth inhibition of Cryptococcus neoformans ATCC 32264 at 125 ug/ml incubated for 48 hrs under dark condition by broth microdilution method relative to control; assay type: functional; conditions: ATCC 32264, 48 h, read-out: GI; in short: as §3
Cryptococcus neoformans [14] = test: Growth inhibition of Cryptococcus neoformans ATCC 32264 at 62.5 ug/ml incubated for 48 hrs under dark condition by broth microdilution method relative to control; assay type: functional; conditions: ATCC 32264, 48 h, read-out: GI; in short: as §3
Cryptococcus neoformans [15] = test: Growth inhibition of Cryptococcus neoformans ATCC 32264 at 31.25 ug/ml incubated for 48 hrs under dark condition by broth microdilution method relative to control; assay type: functional; conditions: ATCC 32264, 48 h, read-out: GI; in short: as §3
Cryptococcus neoformans [16] = test: Growth inhibition of Cryptococcus neoformans ATCC 32264 at 15.62 ug/ml incubated for 48 hrs under dark condition by broth microdilution method relative to control; assay type: functional; conditions: ATCC 32264, 48 h, read-out: GI; in short: as §3
Cryptococcus neoformans [17] = test: Growth inhibition of Cryptococcus neoformans ATCC 32264 at 7.8 ug/ml incubated for 48 hrs under dark condition by broth microdilution method relative to control; assay type: functional; conditions: ATCC 32264, 48 h, read-out: GI; in short: as §3
Cryptococcus neoformans [18] = test: Growth inhibition of Cryptococcus neoformans ATCC 32264 at 3.4 ug/ml incubated for 48 hrs under dark condition by broth microdilution method relative to control; assay type: functional; conditions: ATCC 32264, 48 h, read-out: GI
Staphylococcus aureus [19] = test: Antibacterial activity against methicillin-sensitive Staphylococcus aureus ATCC 25923 after 24 hrs by resazurin dye based microdilution assay; assay type: functional; conditions: ATCC 25923, 24 h; in short: as §1
Staphylococcus aureus [20] = test: Antibacterial activity against methicillin-resistant Staphylococcus aureus ATCC 43300 after 24 hrs by resazurin dye based microdilution assay; assay type: functional; conditions: ATCC 43300, 24 h
In short: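 Broth microdilution in Mueller Hinton broth, inoculum 5 × 10^5 – 8 × 10^5. Compound stocks diluted in MHB with 5% DMSO and 0.1% Tween 80. Incubation 24 h at 35-37 °C. MIC is the lowest concentration with visible growth inhibition and/or by resazurin (1 mg/mL) read-out. Gentamicin as control. Run in duplicate, replicated at least three times.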

Staphylococcus aureus [21] = test: Antibacterial activity against vancomycin-intermediate Staphylococcus aureus after 24 hrs by resazurin dye based microdilution assay; assay type: functional; in short: as §1
Escherichia coli = test: Antibacterial activity against Escherichia coli ATCC 25922 after 24 hrs by resazurin dye based microdilution assay; assay type: functional; conditions: ATCC 25922, 24 h; in short: as §1
Pseudomonas aeruginosa = test: Antibacterial activity against Pseudomonas aeruginosa ATCC 27853 after 24 hrs by resazurin dye based microdilution assay; assay type: functional; conditions: ATCC 27853, 24 h; in short: as §1
Neisseria gonorrhoeae = test: Antibacterial activity against beta lactamase positive Neisseria gonorrhoeae ATCC 31426 by oxidase test; assay type: functional
In short: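 Agar dilution MIC on GC agar with 1% isovitalex containing increasing compound concentrations. Plates inoculated with about 1×10^4 CFU (5 µL). MIC is the lowest concentration that inhibited growth, with growth confirmed by oxidase test. Run in duplicate, repeated at least three times.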

Plasmodium falciparum = test: Antiplasmodial activity against chloroquine-sensitive Plasmodium falciparum 3D7 assessed as reduction in parasitic LDH activity after 48 hrs by Malstat reagent based […] method; assay type: functional; conditions: 3D7, 48 h
In short: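 Unsynchronized P. falciparum 3D7 at 0.5% parasitemia and 1% hematocrit in RPMI with 3% Albumax II. Exposed to 100, 25, 6.25 and 1.56 µg/mL for 48 h at 37 °C under 90% N2/5% CO2/5% O2. After three freeze-thaw cycles, LDH measured with Malstat and NBT/PES, 1 h in the dark, read at 650 nm. IC50 by Probit; triplicate, ≥2 experiments.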

U-937 = test: Cytotoxicity against human U937 cells after 72 hrs by MTT assay; assay type: cell-based; conditions: u-937, 72 h
In short: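 Exponentially growing U-937 at 1 × 10^5 cells/mL in RPMI-1640 with 10% FBS were exposed to 200, 50, 12.5 and 3.125 µg/mL for 72 h at 37 °C, 5% CO2. MTT for 3 h, stopped with isopropanol/SDS, formazan read at 570 nm, blank-corrected. LC50 by Probit from % viability against untreated cells. Triplicate, at least two independent experiments.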

Trypanosoma cruzi = test: Antitrypanosomal activity against Trypanosoma cruzi Tulahuen intracellular amastigote harboring LacZ infected in human U937 cells after 72 hrs by CPRG/Nonidet reagent based spectrophotometric method; assay type: functional, cell-based; conditions: U-937, 72 h
In short: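 U-937 cells at 2.5 × 10^5 cells/mL in RPMI-1640 with 10% serum and 0.1 µg/mL PMA were infected with β-galactosidase-transfected Tulahuen epimastigotes at 5 parasites per cell. Infected cells were exposed to 50, 12.5, 3.125 and 0.78 µg/mL for 72 h. CPRG (100 uM) and 0.1% Nonidet P-40 were added for 3 h, read at 570 nm. EC50 by Probit. Triplicate, at least two experiments; benznidazole as reference.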

Structure (SMILES)	MIC (Klebsiella pneumoniae [1]) [µg/mL]	MIC (Klebsiella pneumoniae [2]) [µg/mL]	EC50 (Leishmania panamensis) [µg/mL]	MIC50 (Candida albicans [3]) [µg/mL]	MIC80 (Candida albicans [3]) [µg/mL]	MIC50 (Cryptococcus neoformans [4]) [µg/mL]	MIC80 (Cryptococcus neoformans [4]) [µg/mL]	inhibition of growth at 250 µg/mL (Candida albicans [5]) [%]	inhibition of growth at 125 µg/mL (Candida albicans [6]) [%]	inhibition of growth at 62.5 µg/mL (Candida albicans [7]) [%]	inhibition of growth at 31.25 µg/mL (Candida albicans [8]) [%]	inhibition of growth at 15.62 µg/mL (Candida albicans [9]) [%]	inhibition of growth at 7.8 µg/mL (Candida albicans [10]) [%]	inhibition of growth at 3.4 µg/mL (Candida albicans [11]) [%]	inhibition of growth at 250 µg/mL (Cryptococcus neoformans [12]) [%]	inhibition of growth at 125 µg/mL (Cryptococcus neoformans [13]) [%]	inhibition of growth at 62.5 µg/mL (Cryptococcus neoformans [14]) [%]	inhibition of growth at 31.25 µg/mL (Cryptococcus neoformans [15]) [%]	inhibition of growth at 15.62 µg/mL (Cryptococcus neoformans [16]) [%]	inhibition of growth at 7.8 µg/mL (Cryptococcus neoformans [17]) [%]	also measured
Cc1ccc(C2=NN(c3ccc(Cl)cc3)C(c3cccc(Nc4ccnc5cc(Cl)ccc45)c3)C2)cc1 (stereo not given)	> 1000	> 1000	49.4 (≈ 94.4 µM)	≥ 250	≥ 250	≥ 250	≥ 250	36.5	16.2	13.1	8.37	7.27	5.67	0	22.8	15.9	12.9	10.9	6.99	6.57	inhibition of growth at 3.4 µg/mL (Cryptococcus neoformans [18]): 0%; MIC (Staphylococcus aureus [19]): > 1000 µg/mL; MIC (Staphylococcus aureus [20]): > 1000 µg/mL; MIC (Staphylococcus aureus [21]): > 1000 µg/mL; MIC (Escherichia coli): > 1000 µg/mL; MIC (Pseudomonas aeruginosa): > 1000 µg/mL; MIC (Neisseria gonorrhoeae): > 1000 µg/mL; EC50 (Plasmodium falciparum): 13.7 µg/mL (≈ 26.2 µM); LC50 (U-937): > 200 µg/mL; EC50 (Trypanosoma cruzi): 21.9 µg/mL (≈ 41.9 µM)
COc1ccc(C2=NN(c3cc(Cl)cc(Cl)c3)C(c3cccc(Nc4ccnc5cc(Cl)ccc45)c3)C2)cc1 (stereo not given)	> 1000	> 1000	12.6 (≈ 22 µM)	≥ 250	≥ 250	≥ 250	≥ 250	27.9	10.3	9.34	5.03	1.75	1.72	1.02	43	10.2	6.18	3.09	2.11	0	inhibition of growth at 3.4 µg/mL (Cryptococcus neoformans [18]): 0%; MIC (Staphylococcus aureus [19]): > 1000 µg/mL; MIC (Staphylococcus aureus [20]): > 1000 µg/mL; MIC (Staphylococcus aureus [21]): > 1000 µg/mL; MIC (Escherichia coli): > 1000 µg/mL; MIC (Pseudomonas aeruginosa): > 1000 µg/mL; MIC (Neisseria gonorrhoeae): > 1000 µg/mL; EC50 (Plasmodium falciparum): 10.4 µg/mL (≈ 18.1 µM); LC50 (U-937): > 200 µg/mL; EC50 (Trypanosoma cruzi): 31 µg/mL (≈ 54.1 µM)

Reference: ChEMBL document CHEMBL4038284, “Synthesis of novel quinoline-based 4,5-dihydro-1H-pyrazoles as potential anticancer, antifungal, antibacterial and antiprotozoal agents” (Eur J Med Chem, 2017)
